Source: PubChem BioAssay
ASAP1 inh – blocks human ASAP1-stimulated Arf1 GTP hydrolysis | Q9ULH1 | GDP FP detection | inhibition, % at 16.5 µM | 360,000 compounds, 0.19% hits | AID 624377; in the data active = inhibition above about 25%;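 note: 0% = vehicle with enzyme and substrate and 100% = no enzyme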
PAFAH2 FP inh – PAFAH2 (human) inhibition | 340,000 compounds, 0.99% hits | inhibition, % at 3.39 µM | Q99487 | recombinant PAFAH2, FP-rhodamine activity probe, fluorescence polarization;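 active = inhibition above the mean over all tested compounds plus 3 SD, cut at about 30% in these data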;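 note: inhibitors block probe labeling of enzyme so polarization drops; 0% = enzyme with DMSO and 100% = wells lacking PAFAH2 protein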
pPAFAH FP inh – inhibitors of human plasma PAF acetylhydrolase (pPAFAH). recombinant pPAFAH, FP-rhodamine probe fluorescence polarization. inhibition, % at 3.39 µM. Q13093. 330,000 compounds, 1.5% hits. AID 463082;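 active = inhibition above the mean inhibition across the screen plus 3 SD, cut at about 25% in these data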;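 note: inhibitors block binding of the rhodamine activity-based probe so polarization drops; 0% = enzyme with DMSO and 100% = wells lacking pPAFAH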
Target sequence (Q13093 whole entry, looked up): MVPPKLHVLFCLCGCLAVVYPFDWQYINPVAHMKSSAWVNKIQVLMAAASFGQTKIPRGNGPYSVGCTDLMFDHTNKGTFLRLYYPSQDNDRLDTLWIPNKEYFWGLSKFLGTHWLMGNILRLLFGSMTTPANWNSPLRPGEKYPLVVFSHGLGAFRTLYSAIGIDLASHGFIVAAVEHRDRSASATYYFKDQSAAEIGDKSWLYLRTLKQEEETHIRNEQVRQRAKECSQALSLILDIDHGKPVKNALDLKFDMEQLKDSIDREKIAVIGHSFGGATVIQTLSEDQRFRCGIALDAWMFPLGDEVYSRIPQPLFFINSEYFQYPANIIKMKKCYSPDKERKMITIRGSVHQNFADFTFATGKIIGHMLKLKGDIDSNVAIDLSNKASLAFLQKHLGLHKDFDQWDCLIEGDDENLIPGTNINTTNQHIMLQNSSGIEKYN
PAFAH1B2 FP inh – inhibitors of human PAFAH1B2 | inhibition, % at 3.39 µM | 340,000 compounds, 1.2% hits | AID 492953 | recombinant PAFAH1B2, FP-rhodamine activity probe, fluorescence polarization;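 active = inhibition above the mean of all tested compounds plus 3 SD, cut at about 24% in these data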;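 note: 0% = enzyme with DMSO and 100% = wells lacking PAFAH1B2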
ARFGAP1 inh – rat ARFGAP1 inhibition; Q62848; Arfgap1-stimulated ARF1 GTP hydrolysis, GDP FP detection; inhibition, % at 16.5 µM; 360,000 compounds, 0.26% hits; AID 651572;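 active = inhibition above a per-plate limit, mean inhibition of low control wells plus 3 SD, cut at about 25% in these data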;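 note: 0% = DMSO wells with enzyme and 100% = wells lacking Arfgap1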
Target sequence (Q62848 1-136 limits assumed): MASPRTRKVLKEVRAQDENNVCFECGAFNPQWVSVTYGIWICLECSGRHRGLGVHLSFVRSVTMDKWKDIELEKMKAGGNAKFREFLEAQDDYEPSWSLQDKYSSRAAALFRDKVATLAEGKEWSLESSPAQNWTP
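material = rat Arfgap1 catalytic domain, aa 1-136 | also added = human ARF1(Δ1-17)-GTP substrate | compound dosing = one concentration, 16.5 µM, DMSO 1.26% | times = GTP hydrolysis reaction 2 h at 25 °C | measured by = FP, GDP Alexa 633 tracer displaced from anti-GDP antibody, 620/688 nm | evaluation = percent inhibition of Arfgap1-stimulated GTP hydrolysis | replication = single well per compound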
PAFAH1B3 inh – PAFAH1B3 (human) inhibition; Q15102; recombinant PAFAH1B3, FP-rhodamine probe, fluorescence polarization; inhibition, % at 3.39 µM; 340,000 compounds, 0.28% hits;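 active = inhibition above the screen-wide average of all tested compounds plus 3 SD, cut at about 25% in these data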;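 note: 0% = enzyme with DMSO only and 100% = wells lacking PAFAH1B3 protein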
Active calls of the source: *; . = no result shown. An excerpt weighted towards active compounds, which were near 2.7% of everything screened.

SMILES	ASAP1 inh	PAFAH2 FP inh	pPAFAH FP inh	PAFAH1B2 FP inh	ARFGAP1 inh	PAFAH1B3 inh
O=C(COC(=O)/C=C/c1ccc(Cl)cc1)NCCC1=CCCCC1	-1	16	5	3	2	12
CC1=CC2C3C(=O)N(c4ccccc4)C(=O)C3C1C(=O)C2(O)C(C)C (stereo not drawn)	-3	.	.	.	13	.
O=S(=O)(NC1CCCCC1)c1cccs1	-4	5	8	3	3	10
O=C(NCC1CCN(C(=O)C(=O)c2cccs2)CC1)c1cccnc1	-8	.	.	.	2	.
COc1ccc(CN(C)C(=O)c2cccc(NC(=O)CC3SC(N4CCCCC4)=NC3=O)c2)c(OC)c1 (stereo not drawn)	5	-1	.	2	-6	4
O=C(NC(Cc1ccccc1)C(=O)O)OCC1c2ccccc2-c2ccccc21 (stereo not drawn)	8	3	7	27*	1	10
O=S(=O)(c1ccccc1)N1CCC2(CC1)CO2	-10	15	-5	5	-5	1
CS(=O)(=O)Nc1ccccc1C(=O)Nc1cc(Cl)cc(Cl)c1	11	9	28*	16	8	8
CCOc1ccc(NS(=O)(=O)c2cc3c4c(c2)C(C)C(=O)N4CCC3)cc1 (stereo not drawn)	5	3	26*	2	1	4
N#CC(c1ccc(=O)[nH]n1)c1ccc(Cl)cc1Cl (stereo not drawn)	-8	1	34*	6	16	3
S=c1[nH]nc(Cc2ccccc2)n1-c1cccc2ccccc12	-1	2	4	28*	1	-6
CCOc1ccc(N2C(=O)C(c3ccccc3)=C(c3nc4ccccc4s3)C2NC(C)=O)cc1 (stereo not drawn)	-11	-6	26*	-1	-8	4
O=C1CCC(C(=O)OCc2nnc(-c3ccc(Cl)cc3)o2)=NN1	-6	7	2	4	-4	3
CC1CCc2cc(F)ccc2N1S(=O)(=O)c1ccc(Cl)nc1 (stereo not drawn)	3	-4	-4	29*	22	7
N=C1S/C(=C\c2ccco2)C(=O)N1c1ccc2c(c1)OCO2	12	14	31*	6	1	2
COC(=O)[C@]12C[C@H](CC(=O)NCc3ccc(OC)c(OC)c3)C(=O)N(Cc3ccccc3)C1=C[C@H](C(C)(C)C)O[C@@H]2C	-1	.	.	.	-7	.
COCc1[nH]nc2c1C(c1cccc(C(F)(F)F)c1)N(c1ccc(OC)cc1)C2=O (stereo not drawn)	-5	.	.	.	0	.
c1ccc(-c2nnc3nc(N4CCCCC4)nc(N4CCCCC4)n23)cc1	8	1	.	5	2	3
Cn1c2ccccc2c2cc(/C=N/NC(=O)c3cc(O)cc(O)c3)ccc21	10	-34	30*	25*	2	16
COC(=O)C1=C(C)N(Cc2cccc(C(F)(F)F)c2)C(=NCc2cc(OC)c(OC)c(OC)c2)NC1c1cccc(F)c1 (stereo not drawn)	2	.	.	.	11	.
O=C1C2CCCCN2C(=O)N1CCCCN1CCN(c2cccc(Br)c2)CC1 (stereo not drawn)	2	-2	28*	-1	-3	7
O=C(CNc1ccccc1)N/N=C/c1ccc2c(c1)OCO2	-12	-5	1	-3	5	10
COc1ccc(N2CCN(C(=O)c3ccc(CSc4ccccc4)cc3)CC2)cc1	7	2	7	26*	-7	5
Cc1ccc(CN2CCSc3ccc(C(=O)NCC4CCCO4)cc32)cc1 (stereo not drawn)	.	2	33*	6	.	4
COc1ccc(Cl)cc1NC(=O)CC1CCCC1	19	6	-2	4	-9	1
SMILES	ASAP1 inh	PAFAH2 FP inh	pPAFAH FP inh	PAFAH1B2 FP inh	ARFGAP1 inh	PAFAH1B3 inh
O=C(COC(=O)c1cc[n+]([O-])cc1)Nc1ccc2c(c1)OCCO2	-13	-3	1	-4	10	1
O=c1c2ccccc2ncn1CCCSc1ccc(Cl)cc1	-4	6	5	51*	7	7
CCCc1cc(=O)[nH]c(SCC(=O)Nc2cc(S(=O)(=O)N3CCCCC3)ccc2C)n1	9	-2	4	24*	-10	15
Cc1cccc(N2CSC3=C(C#N)C(c4ccc(C)o4)CC(=O)N3C2)c1 (stereo not drawn)	.	.	47*	.	.	.
O=C1CCCN1c1ccc(S(=O)(=O)NCCOc2ccccc2)cc1	-7	-1	2	3	-3	-4
CCNC(=O)n1nccc1C(C)Oc1ccc(Cl)cc1 (stereo not drawn)	-9	7	14	58*	0	1
COC(=O)[C@]12C[C@H](CC(=O)NCc3ccc(C)o3)C(=O)N(Cc3ccc4c(c3)OCO4)C1=C[C@H](COCc1ccccc1)O[C@@H]2C	11	.	.	.	4	.
O=C(Nc1ccccc1Sc1ccccc1)c1ccccc1F	9	1	31*	-3	4	9
Oc1ccc(/C=N/Nc2ncnc3c2ncn3Cc2ccccc2)cc1O	-5	15	30*	3	-1	-1
CCC(=O)Nc1ccc(S(=O)(=O)Nc2cccc(C)c2)cc1OC	-17	7	30*	2	-4	10
Cc1cc(/C=N/n2c(COc3ccccc3C)nc3ccccc3c2=O)c(O)c([N+](=O)[O-])c1	0	1	17	1	6	-4
OCCC1CN(Cc2c(F)cccc2Cl)CCN1C1CCCCC1 (stereo not drawn)	-15	-5	32*	-4	-3	-1
NC(=S)N=Nc1c(O)cc(O)c2[nH]c(=O)ccc12	-9	51*	.	51*	-18	62*
O=C(OCc1c(Cl)cccc1Cl)c1cccnc1	2	7	33*	1	-15	2
Cc1nc2ccccc2n1CC(=O)c1ccc(O)c(O)c1	22	19	23	2	-1	13
CCN(CC)c1ccc(C(=O)OCC(=O)NCC2CCCO2)cc1 (stereo not drawn)	10	73*	32*	5	2	0
CCN(Cc1ccccc1)c1ccc(/C=N/NS(=O)(=O)c2ccc(C)c([N+](=O)[O-])c2)cc1	12	1	3	28*	9	5
COc1ccc(NC(=O)Cc2cccc(F)c2)cc1S(=O)(=O)Nc1ccccc1Cl	2	2	30*	6	-5	5
COc1cccc(Nc2ccc(C(=O)O)cc2N)c1	7	-2	25*	3	-5	6
